STEP inh – STEP phosphatase inhibitors, primary screen, biochemical, fluorescence intensity, uHTS | 360,000 compounds, 0.25% hits | recombinant STEP, OMFP fluorogenic substrate | Tyrosine-protein phosphatase non-receptor type 5 (Homo sapiens), P54829 | inhibition, % at 20 µM;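 active = inhibition at 20 µM, scaled per plate between control wells, above about 37%, limit read from the data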;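 note: 0% = DMSO with enzyme and substrate and 100% = substrate only without enzyme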
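Assay system: isolated STEP enzyme / Timing: 20 min at room temperature, dark / Doses: 20 µM, 1% DMSO / Technique: fluorescence intensity, excitation 480 nm, emission 540 nm / Reagent: fluorogenic phosphatase substrate OMFP at 25 µM final / Measure: percent inhibition scaled to no-enzyme and uninhibited-enzyme controls, plate-pattern corrected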
SUMO1 PPI mod – modulators of SUMO1 protein-protein interactions, primary screen, biochemical, uHTS; Small ubiquitin-related modifier 1 (Homo sapiens), P63165; SUMO1 binding to a labelled peptide, TR-FRET, 1 h; inhibition, % at 20 µM; 360,000 compounds, 0.33% hits; AID 602429, 2012; in the data active = inhibition above about 37%
Target sequence (P63165 whole entry, looked up): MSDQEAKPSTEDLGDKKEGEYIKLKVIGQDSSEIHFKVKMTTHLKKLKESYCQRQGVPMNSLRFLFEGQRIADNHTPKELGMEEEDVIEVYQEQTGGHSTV
Scp-1 inhibitor – Scp-1 phosphatase inhibitors, primary screen, biochemical, colorimetric, uHTS. Carboxy-terminal domain RNA polymerase II polypeptide A small phosphatase 1 (Homo …. Recombinant Scp1, phosphopeptide, malachite green phosphate absorbance. inhibition, % at 20 µM. 340,000 compounds, 0.88% hits. AID 493091, 2011;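 active = inhibition above about 50% at 20 µM, limit read from the data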;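 note: plate controls were DMSO wells with enzyme for no effect and wells lacking enzyme for full effect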
Target sequence (Q9GZU7 76-261 limits assumed): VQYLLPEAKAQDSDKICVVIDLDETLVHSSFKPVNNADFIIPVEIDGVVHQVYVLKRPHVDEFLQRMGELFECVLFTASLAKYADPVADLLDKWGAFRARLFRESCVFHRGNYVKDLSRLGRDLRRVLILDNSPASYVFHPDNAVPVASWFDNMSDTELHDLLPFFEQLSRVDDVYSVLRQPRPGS
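Test system: SCP-1 phosphatase catalytic domain, residues 76-261; measured by: colorimetric phosphate reagent with accelerator and stabiliser, absorbance at 630 nm; timing: enzyme reaction 45 min at room temperature, colour 5 min, stabilisation 30 min; also added: Phosphorylated 17-residue peptide substrate; compound dosing: one concentration, 20 µM, with 1.0% DMSO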
DNMT1 block – human DNMT1 methyltransferase inhibitors, primary screen, biochemical, molecular beacon, fluorescence, HinP1I cleavage, uHTS; inhibition (reported as % activation of signal), % at 10 µM; AID 588458, 2011; DNA (cytosine-5)-methyltransferase 1 (Homo sapiens), P26358; 360,000 compounds, 0.83% hits; in the data active = inhibition above about 50%
LMPTP block – LMPTP phosphatase inhibitors, primary screen, biochemical, fluorescence intensity, uHTS. Low molecular weight phosphotyrosine protein phosphatase (Homo sapiens), P24666. recombinant LMPTP-A, OMFP fluorogenic substrate. inhibition, % at 20 µM. 360,000 compounds, 0.22% hits. AID 651560, 2012;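 active = compounds that cut the enzyme signal by at least half of the control window in the single-dose screen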;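 note: plate controls were DMSO wells with enzyme plus substrate for no effect and substrate without enzyme for full effect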
Target sequence (P24666 whole entry, looked up): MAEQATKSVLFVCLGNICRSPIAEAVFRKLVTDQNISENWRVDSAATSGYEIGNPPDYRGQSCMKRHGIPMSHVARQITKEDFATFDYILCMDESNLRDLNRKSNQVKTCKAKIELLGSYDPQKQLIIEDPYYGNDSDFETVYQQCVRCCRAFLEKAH
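Material: LMPTP-A; amount: 0.625 nM enzyme; doses: single 20 µM dose; times: reaction 50 min, room temperature, dark; technique: fluorescence intensity of OMFP turnover product; benchmarks: no-enzyme and uninhibited controls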
Scp1 confirm – Scp-1 phosphatase inhibitors, retest, confirmation, biochemical, colorimetric, single concentration | shares compounds with Scp-1 inhibitor | recombinant SCP-1 catalytic domain, phosphate release, malachite green absorbance | inhibition, % at 20 µM | 2,500 compounds, 61% hits | AID 540281, 2011;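 note: plate controls were DMSO with enzyme for no effect and buffer wells lacking enzyme for full effect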
MG interference – colorimetric readout interference by compounds, confirmation, artefact control for Scp-1 inhibitor project, biochemical, single concentration; Colorimetric interference counterscreen, malachite green absorbance 630 nm; AID 540313, 2011; apparent inhibition (interference), % at 20 µM; 2,500 tested, under 10 active; shares compounds with Scp-1 inhibitor;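 note: compounds added after enzyme reaction finished so only phosphate colour detection is probed; plate controls were DMSO wells with completed Scp-1 reaction for no effect and substrate wells lacking enzyme for full effect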
Scp1 DSF – Scp-1 binding by thermal shift, confirmation, orthogonal assay for Scp-1 inhibitor project, biophysical, differential scanning fluorimetry. 1,500 compounds, 25% hits. shares compounds with Scp-1 inhibitor. Recombinant SCP1, Sypro Orange thermal shift Tm. thermal shift relative to vanadate control, % at 40 µM;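 active = substances whose mean melting-temperature shift, as a percentage of the reference inhibitor's shift, reaches about 5.3%, limit read from the data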;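 note: 0% = Tm of DMSO wells and 100% = Tm with sodium orthovanadate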
DNMT1 confirm – DNMT1 methyltransferase inhibitor retest, confirmation, biochemical, molecular beacon, fluorescence, single concentration | AID 602385, 2012 | DNMT1 molecular beacon HinP1I cleavage | inhibition, % at 10 µM | 2,300 compounds, 8% hits | shares compounds with DNMT1 block;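 active = average inhibition of at least 30% in the single-concentration confirmation test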
DNMT1 interf – counter-screen for DNMT1 inhibitors: spectral interference; shares compounds with DNMT1 block; DNMT1 molecular beacon spectral interference counterscreen, fluorescence 485/520; activation (fluorescence interference), % at 10 µM; 2,300 compounds, 1% hits; AID 602387;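 active = activation of at least 30% at 10 µM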;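 note: DNMT1 catalytic domain with a HinP1I cleavage step and a FAM/dabcyl DNA beacon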
STEP inh conf – STEP phosphatase inhibitor hit confirmation, biochemical, fluorescence intensity, single concentration; recombinant STEP, OMFP fluorogenic substrate; inhibition, % at 20 µM; AID 623866, 2012; 520 compounds, 32% hits; shares compounds with STEP inh; call rule not given here;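 note: 0% = enzyme with substrate plus DMSO and 100% = substrate without enzyme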
* hit, by the source's call. This is a sample that favours compounds with a hit; in the whole collection about 1.7% have one here.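 Rule for the calls, unless noted: active = inhibition of at least 30% at 20 µM; inactive = the rest.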

COc1ccc(NC(=O)CNS(=O)(=O)c2ccc(Cl)cc2)cc1 was read as STEP inh 0, SUMO1 PPI mod -4, Scp-1 inhibitor 3, DNMT1 block 1 and LMPTP block 0.
O=C(COc1ccc(/C=N/NC(=O)c2ccc(O)cc2)cc1)Nc1cccc([N+](=O)[O-])c1 was read as STEP inh 74*, SUMO1 PPI mod 6, Scp-1 inhibitor 96*, DNMT1 block 18, LMPTP block 59*, Scp1 confirm 61*, MG interference -20, Scp1 DSF 13* and STEP inh conf 94*.
Screening CCN(c1ccccc1)S(=O)(=O)c1cc(C(=O)OCC(=O)c2c(N)n(C)c(=O)n(C)c2=O)ccc1C returned STEP inh 46*, SUMO1 PPI mod 19, Scp-1 inhibitor 62*, DNMT1 block 93*, LMPTP block 26, Scp1 confirm 63*, MG interference -19, Scp1 DSF -4, DNMT1 confirm 3, DNMT1 interf 1 and STEP inh conf 70*.
O=c1[nH]nc(SCCS(=O)(=O)c2ccc(F)cc2)n1-c1ccc2c(c1)OCCO2 was read as STEP inh 3, SUMO1 PPI mod 3, Scp-1 inhibitor -8, DNMT1 block 4 and LMPTP block 0.
For CCN(c1ccccc1)S(=O)(=O)c1cc(C(=O)OC(C)C(=O)Nc2ccc3c(c2)OCCO3)ccc1C (stereo not drawn) the results were STEP inh 41*, SUMO1 PPI mod 6, Scp-1 inhibitor 81*, DNMT1 block 29, LMPTP block 23, Scp1 confirm 63*, MG interference -16, Scp1 DSF 7.5* and STEP inh conf 59*.
`Cc1ccc(S(=O)(=O)NCC(C)NC(=O)CN2CCOCC2)cc1` (stereo not drawn) gave STEP inh -1, SUMO1 PPI mod 10, Scp-1 inhibitor -4, DNMT1 block 2 and LMPTP block 0.
For CN1CCN(C(=O)c2ccccc2NS(=O)(=O)c2ccc(F)cc2)CC1 the results were STEP inh 4, SUMO1 PPI mod -4, Scp-1 inhibitor -2, DNMT1 block 3 and LMPTP block -7.
For CCOc1ccc(C(=O)N/N=C/c2cc([N+](=O)[O-])cs2)cc1 the results were STEP inh 91*, SUMO1 PPI mod -5, Scp-1 inhibitor 107*, DNMT1 block 48, LMPTP block 71*, Scp1 confirm 82*, MG interference -18, Scp1 DSF 1, DNMT1 confirm 2, DNMT1 interf 2 and STEP inh conf 14.
For O=C(CCS(=O)(=O)c1ccc(Br)cc1)NCc1ccc(F)cc1 the results were STEP inh 40*, SUMO1 PPI mod 33, Scp-1 inhibitor 81*, DNMT1 block 51*, LMPTP block 2, Scp1 confirm 41*, MG interference -11, Scp1 DSF -13, DNMT1 confirm 0, DNMT1 interf 3 and STEP inh conf 25.
Screening Cc1ccccc1OC1(C)CCN(Cc2ccc(-c3ccccn3)cc2)C1 (stereo not drawn) returned STEP inh 2, SUMO1 PPI mod 1, DNMT1 block 5 and LMPTP block 2.
Screening CC1=C(C(=O)N2CCCCCC2)CC(CC(=O)NCc2cccc3ccccc23)C(=O)N1CCC1=CCCCC1 (stereo not drawn) returned SUMO1 PPI mod 3 and LMPTP block 2.
Cc1cc(NS(=O)(=O)c2ccc(NC(=O)Cc3cccs3)cc2)no1 was read as STEP inh -2, SUMO1 PPI mod 2, Scp-1 inhibitor -6, DNMT1 block 5 and LMPTP block 2.
Screening Cc1csc2nc(NC(=O)c3ccccc3)sc(=O)c12 returned STEP inh 79*, SUMO1 PPI mod -7, Scp-1 inhibitor 87*, DNMT1 block 24, LMPTP block 57*, Scp1 confirm 70*, MG interference -15, Scp1 DSF -8 and STEP inh conf 16.
For COc1ccc(C2=NN(C(=O)CCCC(=O)O)C(c3cn(-c4ccccc4)nc3-c3ccccc3)C2)cc1 (stereo not drawn) the results were STEP inh 70*, SUMO1 PPI mod 11, Scp-1 inhibitor 97*, DNMT1 block 2, LMPTP block 39, Scp1 confirm 86*, MG interference -9, Scp1 DSF -35 and STEP inh conf 14.
For CCn1c(=O)c(=O)[nH]c2cc(C(=O)NCc3ccc(F)cc3)ccc21 the results were STEP inh 1, SUMO1 PPI mod 2, Scp-1 inhibitor -4, DNMT1 block 2, LMPTP block 1, Scp1 confirm -3 and MG interference -5.
CCN1CCN(CCC(=O)Nc2ccc(Br)cc2)CC1 was read as STEP inh 0, SUMO1 PPI mod 0, Scp-1 inhibitor 5, DNMT1 block -3 and LMPTP block -3.
Screening CCCCCCCCN1C(=O)[C@H](CC(=O)N2CCSCC2)C[C@@]2(C(=O)OC)CC(C)(C)CC=C12 returned SUMO1 PPI mod 7 and LMPTP block 5.

Screening results: PubChem BioAssay, Sanford-Burnham Center for Chemical Genomics
